Measurements: PubChem BioAssay
Activity calls are given as the source filed them.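 The calls were made as follows, unless noted: active = viability at or below 30% in both replicate assays; inconclusive = viability at or below 30% in just one of the two assays; inactive = the rest.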

Experiments:
[1] = reduced viability of SK-BR-3 breast cancer cells – cell-based, 24 h, human, pilot screen (AID 572;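 active = viability at or below 10% of carrier control in both of two separate runs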;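 also: compound exposure lasted between 18 and 24 h rather than exactly 24 h; 100% = carrier-treated control wells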); details: SK-BR-3 viability, CellTiter-Glo luminescence, at 10 µM, stronger effect = lower value
[2] = HUVEC growth inhibition – cell-based, human, primary screen (AID 575); details: HUVEC proliferation, CellTiter-Glo luminescence, 72 h; at 10 µM; stronger effect = lower value;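 also: 100% = median of untreated cell wells with 0.1% DMSO on each plate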
How it was run: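 Test system: primary human umbilical vein endothelial cells. Quantity: 1250 cells/well. Compound: single 10 µM dose, 0.1% DMSO, from 5x medium stock. Timing: 72 h treatment at 37 °C. Detection: ATP-based CellTiter-Glo luminescent read. Benchmarks: vehicle and MePR control wells. Format: 384-well plates coated with collagen.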

[3] = H69AR cell proliferation blockers – human, duplicate replicates, primary screen (AID 580;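 active = viability at or under a set limit in both replicates, limit being median viability minus 3 SD, cut at about 48% in these data, passing the limit was not always enough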;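 also: 100% = mean luminescence of untreated wells and 0% = no signal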); details: H69AR lung tumor cells viability, ATP luminescence, 72 h; at 10 µM; stronger effect = lower value
[4] = MRP1 drug-resistance reversers in H69AR cells – cell-based, doxorubicin co-treatment, pilot screen (AID 601;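 active = viability loss from added drug above about 55%, and viability with drug at most 40%, in both replicates, limit read from the data, passing the limit was not always enough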); details: CellTiter-Glo, 72 h, at 10 µM; for differential viability (reversal): stronger effect = higher value
[5] = yeast transport mutant growth inhibition pilot in 384-well plates, post-Golgi transport modulator project (AID 636; in the data active = inhibition above about 31%); details: absorbance 615 nm, about 18 h, stronger effect = higher value
[6] = growth suppression of yeast trafficking mutant, preliminary HTS, modulators of trafficking downstream of Golgi apparatus project, 1536-format plate, OD 615 nm (AID 637; in the data active = inhibition above about 30%); details: yeast transport mutant growth, absorbance 615 nm, 18 h; stronger effect = higher value
[7] = H69AR cells + 2 uM doxorubicin, measured here: viability with 2 uM doxorubicin, stronger effect = lower value
[8] = H69AR cells, compound alone cytotoxicity

SMILES	viability [1]	viability [2]	viability [3]	differential viability (reversal) ([4]; H69AR cells + 2 uM doxorubicin)	viability [4, 7]	viability [4, 8]	inhibition [5]	inhibition [6]
COC(=O)CN(Cc1ccco1)S(=O)(=O)c1ccccc1	98% (inactive)	102% (inactive)	77.6% (inactive)	-3.33% (inactive)	80.9%	77.6%	-2.67% (inactive)	-0.91% (inactive)
COc1ccc(CCN2CC(O)=C(c3nc4ccccc4c(=O)[nH]3)C2=N)cc1OC	105% (inactive)	85.6% (inactive)	80.8% (inactive)	-4.8% (inactive)	85.6%	80.8%	-1.95% (inactive)	1.8% (inactive)
COc1ccccc1-n1c(SCC(=O)NC(C)(C)C)nnc1-c1ccco1	82% (inactive)	104% (inactive)	96.1% (inactive)	-15.2% (inactive)	111%	96.1%	-4.79% (inactive)	-3.45% (inactive)
CCOc1ccc(-c2cn(S(=O)(=O)c3cccc4nsnc34)nc2N)cc1	117% (inactive)	94.8% (inactive)	84.8% (inactive)	3.21% (inactive)	81.6%	84.8%	34.9% (active)	31% (active)
Cc1ccc(CS(=O)(=O)Cc2ccc(C(=O)NCc3ccccn3)o2)cc1	95% (inactive)	99.8% (inactive)	99.4% (inactive)	9% (inactive)	90.4%	99.4%	-1.87% (inactive)	-0.18% (inactive)
COc1ccc(OC)c(Nc2nc(-c3sc(N)nc3C)cs2)c1	97% (inactive)	55.3% (inactive)	78% (inactive)	2.88% (inactive)	75.1%	78%	-6.49% (inactive)	-0.91% (inactive)
CCN(CCCc1ccccc1)CCCc1ccccc1	76% (inactive)	77.6% (inactive)	78.6% (inactive)	-12.7% (inactive)	91.2%	78.6%	2.34% (inactive)	15% (inactive)
Cc1cc(C)nc(SCc2nnc(SCC(=O)Nc3ncc(C)s3)n2Cc2ccco2)n1	91% (inactive)	97.1% (inactive)	90.4% (inactive)	7.87% (inactive)	82.6%	90.4%	-7.87% (inactive)	-5.09% (inactive)
CCC(=O)c1ccc(O)cc1	96% (inactive)	97% (inactive)	97.1% (inactive)	-3.6% (inactive)	101%	97.1%	-0.13% (inactive)	3.33% (inactive)
Cc1cc(C)n(-c2nc3sc4c(c3c3nnc(SCC(N)=O)n23)CC(C)(C)OC4)n1	84% (inactive)	97.4% (inactive)	90.7% (inactive)	3.85% (inactive)	86.8%	90.7%	0.68% (inactive)	-3.87% (inactive)
CC1CCN(CCCNC(=O)c2coc3nc4ccccc4nc23)CC1	148% (inactive)	90.6% (inactive)	92.9% (inactive)	-6.4% (inactive)	99.3%	92.9%	-2.73% (inactive)	-2.13% (inactive)
C=CCn1c(SCC(=O)C(C)(C)C)nnc1-c1ccccn1	88% (inactive)	94.4% (inactive)	92.2% (inactive)	-0.455% (inactive)	92.6%	92.2%	-7.57% (inactive)	-3.64% (inactive)
CC(=O)/C(C[N+]1(C)CCCCC1)=N\O	107% (inactive)	103% (inactive)	105% (inactive)	18.9% (inactive)	85.6%	105%	-6.13% (inactive)	0.55% (inactive)
N[C@@H](Cc1ccc(O)c(I)c1)C(=O)O	87% (inactive)	87.5% (inactive)	105% (inactive)	15.7% (inactive)	89.3%	105%	-4.81% (inactive)	-1.33% (inactive)
COCCN(CCOC)C(=O)CCn1c(=O)oc2ccccc21	95% (inactive)	105% (inactive)	89% (inactive)	-7.45% (inactive)	96.5%	89%	-3.97% (inactive)	-0.18% (inactive)
Cn1c(=O)c2c(nc(N3CCN(c4ccccc4)CC3)n2CCCc2ccccc2)n(C)c1=O	68% (inactive)	90.6% (inactive)	84.1% (inactive)	1.85% (inactive)	82.2%	84.1%	-3.33% (inactive)	7.09% (inactive)
Cc1cccc(-n2ncc3c(NCc4cccs4)ncnc32)c1	64% (inactive)	61.8% (inactive)	66.1% (inactive)	-22.8% (inactive)	88.9%	66.1%	26.2% (inactive)	0.36% (inactive)
Cc1cccn2c(=O)c3cc(C#N)c(=NC(=O)c4ccncc4)n(Cc4ccco4)c3nc12	110% (inactive)	64.1% (inactive)	67% (inactive)	15.3% (inactive)	51.7%	67%	-1.58% (inactive)	7.74% (inactive)
CC(=O)Nc1ccc(S(=O)(=O)N2CCN(c3cc(C)nc4ccccc34)CC2)cc1	103% (inactive)	96.7% (inactive)	87.1% (inactive)	0.84% (inactive)	86.2%	87.1%	-5.41% (inactive)	-3.09% (inactive)
CCN(CC)CCCN1C(=O)C(=O)/C(=C(/O)c2ccc3c(c2)OCO3)C1c1ccccn1 (configuration not stated)	97% (inactive)	82.4% (inactive)	93.3% (inactive)	4.7% (inactive)	88.6%	93.3%	-5.89% (inactive)	0.32% (inactive)
Cc1nccn1CCCN1C(=O)OC2(CCCCC2)C1(C)O (configuration not stated)	90% (inactive)	88.1% (inactive)	98.5% (inactive)	-3.27% (inactive)	102%	98.5%	-7.53% (inactive)	-1.29% (inactive)
Cc1cc(C)nc(N(C#N)CC(=O)N2CCC(C(N)=O)CC2)n1	104% (inactive)	85.9% (inactive)	98.6% (inactive)	4.1% (inactive)	94.5%	98.6%	-7.95% (inactive)	1.45% (inactive)
CCOC(=O)c1oc2cc(OCC(N)=O)ccc2c(=O)c1-c1ccc(OC)c(OC)c1	65% (inactive)	88.1% (inactive)	99% (inactive)	-2.63% (inactive)	102%	99%	-7.67% (inactive)	-0.55% (inactive)
O=C(NC1(C(F)(F)F)C(=O)Nc2c1c(=O)[nH]c(=O)n2Cc1ccco1)C1CCCCC1 (configuration not stated)	106% (inactive)	97.6% (inactive)	97.9% (inactive)	17.5% (inactive)	80.4%	97.9%	-6.49% (inactive)	-1.82% (inactive)
